The text below walks through data of publication PMC6923801 (Journal of medicinal chemistry, 2019).

Structures are written as SMILES.

Type in all cases: cell-based
Test [1] deals with human GPR68 (Homo sapiens, UniProt Q15743). As to the kind of experiment: GloSensor cAMP assay, proton-mediated Gs-cAMP production at human GPR68. The following applies: for Δ: difference of Log(αβ/KB) from that of 1. Put shortly: (§1)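 HEK293T cells were transiently transfected with receptor and GloSensor cAMP plasmids, overnight (16–20 h). Cells were plated on poly-L-Lys in DMEM + 1% dFBS for 6–24 h, then loaded with 3.5 mM luciferin (HBSS, 20 mM TAPS, pH 8.40) for 1 h at 37 °C. Drug was applied in Ca/Mg-free HBSS pH buffers (MES 5.60–6.70, HEPES 6.80–8.20, TAPS 8.30–8.60) with 10 μM Ro 20-1724. Luminescence was read at 20–30 min.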
human GPR68, sequence (Q15743 whole entry): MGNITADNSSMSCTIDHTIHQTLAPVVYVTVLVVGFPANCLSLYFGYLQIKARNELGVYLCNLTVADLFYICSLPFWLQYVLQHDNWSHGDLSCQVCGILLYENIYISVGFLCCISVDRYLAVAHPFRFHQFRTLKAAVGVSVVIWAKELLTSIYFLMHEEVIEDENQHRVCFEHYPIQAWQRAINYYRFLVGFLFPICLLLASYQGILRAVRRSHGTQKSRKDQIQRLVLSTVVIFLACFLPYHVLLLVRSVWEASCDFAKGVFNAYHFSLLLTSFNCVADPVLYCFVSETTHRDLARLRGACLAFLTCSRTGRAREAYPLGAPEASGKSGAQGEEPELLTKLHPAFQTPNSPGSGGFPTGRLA
In general terms: cAMP levels reflect the balance of adenylyl cyclase and phosphodiesterase activity.

The target in test [2] is GPR4 (Homo sapiens, UniProt P46093). Briefly: GloSensor cAMP assay at GPR4. The following applies: proton concentration-response with increasing modulator. An outline of the steps:
as §1

The target in test [3] is GPR65 (Homo sapiens, UniProt Q8IYL9). As to the kind of experiment: GloSensor cAMP assay at GPR65. The following applies: proton concentration-response with increasing modulator. An outline of the steps: as §1
GPR65, sequence (Q8IYL9 whole entry): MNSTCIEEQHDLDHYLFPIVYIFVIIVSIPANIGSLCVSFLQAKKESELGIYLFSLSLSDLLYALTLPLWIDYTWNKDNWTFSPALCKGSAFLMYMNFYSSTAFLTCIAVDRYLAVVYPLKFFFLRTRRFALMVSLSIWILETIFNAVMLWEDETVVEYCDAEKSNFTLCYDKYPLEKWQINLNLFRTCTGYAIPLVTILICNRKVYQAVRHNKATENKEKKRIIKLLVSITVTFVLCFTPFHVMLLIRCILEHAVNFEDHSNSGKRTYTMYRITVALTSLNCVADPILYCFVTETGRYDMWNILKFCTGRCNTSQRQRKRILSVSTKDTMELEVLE
Test [4] has as its target mouse GPR68 (Mus musculus, UniProt Q8BFQ3). Briefly: GloSensor cAMP assay at mouse GPR68. An outline of the steps: as §1
Test [5] has as its target A2A receptors (Homo sapiens, UniProt P29274). As to the kind of experiment: Functional assay at A2A receptors.
Test [6] has as its system human GPCRome (318 GPCRs). As to the kind of experiment: PRESTO-Tango GPCRome off-target agonist screen. The following applies: 1 μM. Put shortly:
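HTLA cells were plated in DMEM + 2% dFBS overnight, then transfected overnight with receptor Tango constructs (15 ng/well) by in-plate PEI. Test compound was added without medium change and left overnight. Bright-Glo luminescence was read after 20 min at room temperature and expressed as fold of basal, using quadruplicate basal and sample wells. Controls were D2 with 100 nM quinpirole and untransfected cells.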

mouse GPR68, sequence (Q8BFQ3 whole entry): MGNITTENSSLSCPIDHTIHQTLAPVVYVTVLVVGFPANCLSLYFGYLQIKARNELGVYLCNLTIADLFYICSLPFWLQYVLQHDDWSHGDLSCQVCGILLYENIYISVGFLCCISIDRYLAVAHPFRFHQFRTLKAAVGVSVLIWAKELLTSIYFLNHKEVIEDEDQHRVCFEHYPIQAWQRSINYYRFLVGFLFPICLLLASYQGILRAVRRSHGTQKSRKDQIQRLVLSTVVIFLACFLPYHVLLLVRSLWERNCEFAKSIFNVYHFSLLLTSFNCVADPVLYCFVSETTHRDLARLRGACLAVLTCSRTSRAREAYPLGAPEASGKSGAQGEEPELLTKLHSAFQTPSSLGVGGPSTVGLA
GPR4, sequence (P46093 whole entry): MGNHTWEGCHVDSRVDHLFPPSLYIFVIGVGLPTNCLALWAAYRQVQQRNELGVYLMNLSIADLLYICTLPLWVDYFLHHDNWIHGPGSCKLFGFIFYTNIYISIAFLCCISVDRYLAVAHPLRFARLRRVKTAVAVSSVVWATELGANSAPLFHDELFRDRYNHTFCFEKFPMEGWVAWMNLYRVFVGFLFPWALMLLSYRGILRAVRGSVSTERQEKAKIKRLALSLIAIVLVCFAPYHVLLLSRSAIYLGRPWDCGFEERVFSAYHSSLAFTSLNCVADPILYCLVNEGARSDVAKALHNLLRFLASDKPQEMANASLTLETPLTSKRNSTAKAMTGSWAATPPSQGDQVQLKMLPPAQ
A2A receptors, sequence (P29274 whole entry): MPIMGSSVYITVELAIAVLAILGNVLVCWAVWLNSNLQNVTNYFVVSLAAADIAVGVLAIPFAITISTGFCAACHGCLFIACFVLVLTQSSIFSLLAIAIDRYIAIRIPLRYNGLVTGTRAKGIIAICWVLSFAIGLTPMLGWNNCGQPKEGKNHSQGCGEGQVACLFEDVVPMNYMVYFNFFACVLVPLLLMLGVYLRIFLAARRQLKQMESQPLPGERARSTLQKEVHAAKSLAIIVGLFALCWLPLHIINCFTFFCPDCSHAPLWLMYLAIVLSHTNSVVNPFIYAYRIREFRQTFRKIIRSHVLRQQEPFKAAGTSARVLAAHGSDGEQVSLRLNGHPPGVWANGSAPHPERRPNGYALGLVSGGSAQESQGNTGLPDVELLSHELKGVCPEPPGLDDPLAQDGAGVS

With `Nc1nc(NCc2ccccc2)nc(-c2cccc(CO)c2)n1` [Compound 20], the “Log (α)” value in test [1] (affinity cooperativity, human GPR68, HEK293T, Gs-cAMP, mean ± SEM) is “Inactive”. The “−Log (KB)” value in test [1] (allosteric binding affinity from functional assay, human GPR68, mean ± SEM) is recorded as “Inactive”. For the same compound, the “Log (αβ/KB)” value in test [1] (allosteric index, human GPR68, mean ± SEM) is “Inactive”. Besides, the Δ result in test [1] (human GPR68) is “Inactive”. Besides, in test [1] (efficacy cooperativity, human GPR68, HEK293T, Gs-cAMP, mean ± SEM), the “Log (β)” value is recorded as “Inactive”. For the same compound, the “PAM activity at GPR68” value in test [1] (inactive analogues) is “do not show PAM activity”. In test [2], the “PAM activity at GPR4” value is listed as “do not show PAM activity”. Also, the “PAM activity at GPR65” value in test [3] is on record as “do not show PAM activity”.

A word on the EC50: it is the concentration needed to bring the measured effect to its halfway point. Low readings indicate greater potency, high ones weaker potency. The compound `Nc1nc(NCc2ccc(Cl)cc2)nc(-c2ccccc2CO)n1` [Compound 46, (2-(4-Amino-6-((4-chlorobenzyl)amino)-1,3,5-triazin-2-yl)-phenyl)methanol] had a Kb in test [1] of 6.03 µM. Moreover, in test [1] (human GPR68), the Δ is 0.80 and the “fold increased allosteric activity (log(αβ/KB)) compared to 1” value is 6 fold. In test [4], the Kb was 50.1 µM. Moreover, in test [4] (difference of Log(αβ/KB) at mouse GPR68 from the corresponding values at human GPR68), the Δ was −0.43. The “PAM activity at GPR4” value in test [2] was “no effect or weak activity only at high concentrations”. In addition, in test [3], the “PAM activity at GPR65” value was “no effect or weak activity only at high concentrations”. In test [5], it took 1.7 µM to reach a half-maximal effect (EC50) and the “agonist activity at A2A receptors” value is reported as “no agonist activity”. Also, the “off-target agonist activity at human GPCRome” value in test [6] is on record as “no agonist activity”.

In test [1], `COc1ccccc1CNc1nc(N)nc(-c2ccccc2CO)n1` [Compound 53, (2-(4-Amino-6-((2-methoxybenzyl)amino)-1,3,5-triazin-2-yl)-phenyl)methanol] gave a Kb of 102 µM. The Δ in test [1] (human GPR68) is given as −0.28.

In turn, `COc1cccc(CNc2nc(N)nc(-c3ccccc3CO)n2)c1` [Compound 54, (2-(4-Amino-6-((3-methoxybenzyl)amino)-1,3,5-triazin-2-yl)-phenyl)methanol] gave a Kb in test [1] of 77.6 µM. The Δ in test [1] (human GPR68) is on record as −0.09.

`COc1ccc(CNc2nc(N)nc(-c3ccccc3CO)n2)cc1` [Compound 55]: the Kb in test [1] was 457 µM. This compound gave a Δ in test [1] (human GPR68) of −0.70.

Take `CCOc1ccc(CNc2nc(N)nc(-c3ccccc3CO)n2)cc1` [Compound 56, (2-(4-Amino-6-((4-ethoxybenzyl)amino)-1,3,5-triazin-2-yl)-phenyl)methanol]: the Kb in test [1] was 17 µM. Besides, in test [1] (human GPR68), the Δ is reported as 0.26.

In test [1], `CC(C)Oc1ccc(CNc2nc(N)nc(-c3ccccc3CO)n2)cc1` [Compound 57, (2-(4-Amino-6-((4-isopropoxybenzyl)amino)-1,3,5-triazin-2-yl)-phenyl)methanol] had a Kb of 10.2 µM. The same compound had a Δ in test [1] (human GPR68) of 0.38.

Consider `Nc1nc(NCc2ccc(OC3CC3)cc2)nc(-c2ccccc2CO)n1` [Compound 58, (2-(4-Amino-6-((4-cyclopropoxybenzyl)amino)-1,3,5-triazin-2-yl)phenyl)methanol], for which the Kb in test [1] is 8.51 µM. This compound returned a Δ in test [1] (human GPR68) of 0.46.

For the compound `Nc1nc(NCc2ccc(Oc3ccccc3)cc2)nc(-c2ccccc2CO)n1` [Compound 59, (2-(4-Amino-6-((4-phenoxybenzyl)amino)-1,3,5-triazin-2-yl)-phenyl)methanol], in test [1], the Kb was 6.46 µM. Besides, in test [1] (human GPR68), the Δ was 0.83.

Compound `Nc1nc(Nc2ccccc2)nc(-c2ccccc2CO)n1` [Compound 60, (2-(4-Amino-6-(phenylamino)-1,3,5-triazin-2-yl)phenyl)-methanol] had a Kb in test [1] of 120 µM. The compound further had a Δ in test [1] (human GPR68) of −0.27.

`Nc1nc(NCCc2ccccc2)nc(-c2ccccc2CO)n1` [Compound 61] had a Kb in test [1] of 31.6 µM. The compound further displayed a Δ in test [1] (human GPR68) of 0.31.

The compound `Nc1nc(NCCCc2ccccc2)nc(-c2ccccc2CO)n1` [Compound 62] had a Kb in test [1] of 6.03 µM. This compound also gave a Δ in test [1] (human GPR68) of 0.80.

`Nc1nc(NCCCCc2ccccc2)nc(-c2ccccc2CO)n1` [Compound 63]: the Kb in test [1] is 3.02 µM; in test [4] it was 12.3 µM. The Δ in test [1] (human GPR68) is given as 1.04.

The compound `Nc1nc(NCCc2ccc(Oc3ccccc3)cc2)nc(-c2ccccc2CO)n1` [Compound 64, (2-(4-Amino-6-((4-phenoxyphenethyl)amino)-1,3,5-triazin-2-yl)-phenyl)methanol] showed a Kb in test [1] of 10 µM. In test [1] (human GPR68), this compound displayed a Δ of 0.59.

`Nc1nc(NCCCc2ccc(Oc3ccccc3)cc2)nc(-c2ccccc2CO)n1` [Compound 65, (2-(4-Amino-6-((3-(4-phenoxyphenyl)propyl)amino)-1,3,5-triazin-2-yl)phenyl)methanol] had a Kb in test [1] of 21.4 µM. The compound also registered a Δ in test [1] (human GPR68) of 0.53.

For `Nc1nc(NCCCCc2ccc(Oc3ccccc3)cc2)nc(-c2ccccc2CO)n1` [Compound 66, (2-(4-Amino-6-((4-(4-phenoxyphenyl)butyl)amino)-1,3,5-triazin-2-yl)phenyl)methanol], the Kb in test [1] is 15.5 µM. In addition, in test [1] (human GPR68), the Δ is 0.62.

For `Nc1nc(NCc2ccccc2F)nc(-c2c(F)cccc2CO)n1` [Compound 67, (2-(4-Amino-6-((2-fluorobenzyl)amino)-1,3,5-triazin-2-yl)-3-fluorophenyl)methanol], the Kb in test [1] was 60.3 µM.

In the case of `Nc1nc(NCc2ccc(F)cc2)nc(-c2c(F)cccc2CO)n1` [Compound 68, (2-(4-Amino-6-((4-fluorobenzyl)amino)-1,3,5-triazin-2-yl)-3-fluorophenyl)methanol], the Kb in test [1] was 35.5 µM. In test [1] (human GPR68), the Δ is on record as 0.24.

In turn, `Cc1cccc(CNc2nc(N)nc(-c3c(F)cccc3CO)n2)c1` [Compound 69, (2-(4-Amino-6-((3-methylbenzyl)amino)-1,3,5-triazin-2-yl)-3-fluorophenyl)methanol] had a Kb in test [1] of 36.3 µM. Also, in test [1] (human GPR68), the Δ turned out to be 0.11.

As for `COc1ccccc1CNc1nc(N)nc(-c2c(F)cccc2CO)n1` [Compound 70, (2-(4-Amino-6-((2-methoxybenzyl)amino)-1,3,5-triazin-2-yl)-3-fluorophenyl)methanol], the Kb in test [1] was 77.6 µM. This compound displayed a Δ in test [1] (human GPR68) of −0.19.

`Nc1nc(NCCc2ccccc2)nc(-c2c(F)cccc2CO)n1` [Compound 72, (2-(4-Amino-6-(phenethylamino)-1,3,5-triazin-2-yl)-3-fluorophenyl)methanol]: in test [1], the Kb is 9.12 µM. The Δ in test [1] (human GPR68) came out at 0.82.

In test [1], `Nc1nc(NCCCc2ccccc2)nc(-c2c(F)cccc2CO)n1` [Compound 73, (2-(4-Amino-6-((3-phenylpropyl)amino)-1,3,5-triazin-2-yl)-3-fluorophenyl)methanol] had a Kb of 33.9 µM. Also, the Δ in test [1] (human GPR68) was 0.36.

On to `Nc1nc(NCCCCc2ccccc2)nc(-c2c(F)cccc2CO)n1` [Compound 74, (2-(4-Amino-6-((4-phenylbutyl)amino)-1,3,5-triazin-2-yl)-3-fluorophenyl)methanol], for which, in test [1], the Kb was 91.2 µM. Besides, the Δ in test [1] (human GPR68) stood at 0.03.

`Nc1nc(NCCc2ccc(Oc3ccccc3)cc2)nc(-c2c(F)cccc2CO)n1` [Compound 75, (2-(4-Amino-6-((4-phenoxyphenethyl)amino)-1,3,5-triazin-2-yl)-3-fluorophenyl)methanol] showed a Kb in test [1] of 8.91 µM. Besides, the Δ in test [1] (human GPR68) turned out to be 0.82.

In the case of `Nc1nc(NCCCc2ccc(Oc3ccccc3)cc2)nc(-c2c(F)cccc2CO)n1` [Compound 76, (2-(4-Amino-6-((3-(4-phenoxyphenyl)propyl)amino)-1,3,5-triazin-2-yl)-3-fluorophenyl)methanol], the Kb in test [1] was 11.5 µM. For the same compound, the Δ in test [1] (human GPR68) is listed as 0.81.

The compound `Nc1nc(NCCCCc2ccccc2)nc(-c2cc(Cl)ccc2CO)n1` [Compound 79, (2-(4-Amino-6-((4-phenylbutyl)amino)-1,3,5-triazin-2-yl)-4-chlorophenyl)methanol] had a Kb in test [1] of 10.5 µM. In test [1] (human GPR68), this compound came in with a Δ of 0.83.

Compound `Nc1nc(NCc2ccc(Oc3ccccc3)cc2)nc(-c2cc(Cl)ccc2CO)n1` [Compound 80, (2-(4-Amino-6-((4-phenoxybenzyl)amino)-1,3,5-triazin-2-yl)-4-chlorophenyl)methanol] showed a Kb in test [1] of 20 µM. The Δ in test [1] (human GPR68) was found to be 0.47.

`Nc1nc(NCCc2ccc(Oc3ccccc3)cc2)nc(-c2cc(Cl)ccc2CO)n1` [Compound 81, (2-(4-Amino-6-((4-phenoxyphenethyl)amino)-1,3,5-triazin-2-yl)-4-chlorophenyl)methanol] had a Kb in test [1] of 25.7 µM. The Δ in test [1] (human GPR68) is reported as 0.56.
